A selection: hits, their analogues and other compounds. The true share with any hit is near 1.8%.
MBD2 inh: inhibitors of MBD2 binding to methylated DNA, primary screen, biochemical, TR-FRET, DNA-binding domain, human | MBD2 binding to methylated oligonucleotide | inhibition, % at 4.4 µM | hit rate 0.31% among 370,000 | AID 686964, 2013; in the data active = inhibition above about 13%
CASP6 VEID inh: human caspase-6 inhibitors, primary screen, biochemical, VEID-R110 fluorescence, single point, set 2. inhibition, % at 12.5 µM. purified caspase-6, Z-VEID-R110 cleavage fluorescence. hit rate 0.53% among 350,000;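 active = mean inhibition across replicates at least about 35%, with every replicate also reaching that limit, limit read from the data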
NSD2 inh: NSD2 histone methyltransferase inhibitors, primary screen, biochemical, AlphaScreen, single concentration, set 2 | Histone-lysine N-methyltransferase NSD2 (Homo sapiens), O96028 | NSD2 peptide methylation, 120 min | inhibition, % at 12.5 µM | hit rate 0.54% among 310,000 | AID 743445, 2014; in the data active = inhibition above about 50%
LEDGF integ inh: blockers of LEDGF/p75-dependent integrase strand transfer – biochemical, TR-FRET, high throughput, primary screen; HIV-1 integrase (with human LEDGF/p75); TR-FRET IN-LEDGF/p75 DNA integration, Eu/Cy5; inhibition, % at 3.7 µM; hit rate 0.64% among 370,000; AID 743269, 2014;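 active = inhibition above the screen-wide mean plus 3 SD, cut at about 13% in these data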;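 note: signal is the Cy5 over europium emission ratio at 671 and 618 nm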
UHRF1 binding: UHRF1 methylated DNA binding inhibitors, primary screen, counter-screen for MBD2 inhibitor project, biochemical, TR-FRET, human UHRF1, single concentration | E3 ubiquitin-protein ligase UHRF1 (Homo sapiens), Q96T88 | inhibition, % at 4.4 µM | hit rate 0.75% among 370,000 | UHRF1 binding to methylated oligo;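 note: UHRF1 SRA domain binding a hemimethylated CpG hairpin DNA probe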
TDP2 inh: human TDP2 enzyme inhibitors, primary screen, biochemical, epi absorbance, recombinant enzyme; inhibition, % at 12.8 µM; hit rate 0.34% among 370,000; T5PNP hydrolysis, p-nitrophenol absorbance 415 nm; AID 720702, 2013;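 active = inhibition above the mean of all tested compounds plus 3 SD, set per campaign, cut at about 25% in these data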
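Read-out basis: percent inhibition. System: recombinant human TDP2. Buffer or medium: Mg2+-containing Tris-HCl buffer, pH 7.5. Repeats: single replicate. Timing: reaction 2 h, 37 °C. Benchmarks: high control without enzyme, low control DMSO plus TDP2. Probe or stimulus: 5 mM T5PNP. Doses: 12.8 µM only. Measured by: epi absorbance of p-nitrophenol freed from T5PNP by hydrolysis.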
UHRF1 ctr MBD2: UHRF1 methylated DNA binding inhibitors, counter-screen for MBD2 inhibitor project, biochemical, TR-FRET, human UHRF1. UHRF1 binding to methylated oligonucleotide. inhibition, % at 4.4 µM. AID 720530, 2013. shares compounds with MBD2 inh. hit rate 25% among 1,000;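 note: UHRF1 SRA domain binding a labeled hemimethylated CpG hairpin DNA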
MBD2 confirm: inhibitors of MBD2 binding to methylated DNA, confirmation, biochemical, TR-FRET, DNA-binding domain, human. shares compounds with MBD2 inh. TR-FRET MBD2-DBD binding to methylated oligonucleotide. inhibition, % at 4.4 µM. hit rate 26% among 1,000; in the data active = inhibition above about 14%
Each line names hits and unclear results; the compound was inactive in the other large screens (follow-up assays come after a bar, where shown). Cut-off read from the data, not from the text of the source, unless noted: active = inhibition above about 21%; inactive = the rest.

CO[C@@H]1CN(C)C(=O)c2cc(NC(=O)C3CC3)ccc2OC[C@H](C)N(C(=O)C2CCOCC2)C[C@@H]1C	none (no result: MBD2 inh, NSD2 inh, LEDGF integ inh, UHRF1 binding, TDP2 inh)
C[C@H](NC(=O)[C@H]1[C@H](CO)[C@H]2Cn3c(ccc(C4=CCCC4)c3=O)[C@H]2N1C)c1ccccc1	none (no result: MBD2 inh, NSD2 inh, LEDGF integ inh, UHRF1 binding, TDP2 inh)
Cc1ccccc1-c1nc2ccccc2c(=O)n1/N=C/c1ccc([N+](=O)[O-])cc1	MBD2 inh 14.9 | UHRF1 ctr MBD2 inactive | MBD2 confirm inactive
C[C@@H]1CN([C@@H](C)CO)C(=O)c2cc(C#C[C@@H](C)O)cnc2O[C@@H]1CN(C)C(=O)Nc1ccc(F)cc1	none (no result: MBD2 inh, NSD2 inh, LEDGF integ inh, UHRF1 binding, TDP2 inh)
O=C(O)c1cccc(NC(=S)NC(=O)C(c2ccccc2)c2ccccc2)c1	MBD2 inh 14.4 (no result: CASP6 VEID inh) | UHRF1 ctr MBD2 inactive | MBD2 confirm inactive
COc1cc(NC(=O)C2CCCO2)c(OC)cc1NC(=O)c1ccccc1 (centres undefined)	MBD2 inh 19 (no result: CASP6 VEID inh) | UHRF1 ctr MBD2 inactive | MBD2 confirm inactive
Nc1cc(Cl)ccc1N1C(=O)CCC1=O	none
CN(C)c1ncnc2c1ncn2-c1ccccc1	none
O=C(C1CCCC1)N1CC2(C1)[C@H](c1ccccc1)[C@@H](CO)N2CC1CCCC1	none (no result: MBD2 inh, NSD2 inh, LEDGF integ inh, UHRF1 binding, TDP2 inh)
Cc1ccc(S(=O)(=O)NC(=O)Nc2cccc(S(=O)(=O)N(C)C)c2)cc1	MBD2 inh 56 | UHRF1 ctr MBD2 inactive | MBD2 confirm inactive
CC(C)CNc1ccc2c(c1)OC[C@H](C)NS2(=O)=O	MBD2 inh 13.3, UHRF1 binding 20.7 (no result: NSD2 inh) | UHRF1 ctr MBD2 inactive | MBD2 confirm inactive
CO[C@H]1CN(C)C(=O)c2cc(NC(=O)c3ccc4c(c3)OCO4)ccc2OC[C@@H](C)NC[C@H]1C	none (no result: MBD2 inh, NSD2 inh, LEDGF integ inh, UHRF1 binding, TDP2 inh)
Cc1ccc(NC(=O)CCOc2ccccc2)cc1	MBD2 inh 59.1 | UHRF1 ctr MBD2 inactive | MBD2 confirm inactive
COCCn1c(C)cc(C(=O)COC(=O)c2cc3c(s2)CCC3)c1C	MBD2 inh 15.6 (no result: CASP6 VEID inh) | UHRF1 ctr MBD2 22.7 | MBD2 confirm 19.3
CCC1CCc2c([nH]c3ccccc3c2=O)O1 (centres undefined)	MBD2 inh 13.3, UHRF1 binding 21.9 (no result: CASP6 VEID inh) | UHRF1 ctr MBD2 inactive | MBD2 confirm inactive
O=C(NCc1ccccc1)c1cc(C2CCCN(S(=O)(=O)c3cccc4cccnc34)C2)on1 (centres undefined)	none
Cc1ccc(-n2c(C)nn(Cc3ccc([N+](=O)[O-])cc3)c2=O)cc1	none
COC(=O)c1nnn(-c2nonc2N)c1CN1CCCC1	MBD2 inh 31.1 | UHRF1 ctr MBD2 inactive | MBD2 confirm inactive
COc1ccccc1NC(=O)N1CCC(c2nc3cc(C)c(C)cc3[nH]2)CC1	MBD2 inh 13.4 (no result: CASP6 VEID inh) | UHRF1 ctr MBD2 inactive | MBD2 confirm inactive
C[C@@H]1CN([C@@H](C)CO)C(=O)Cc2cc(NC(=O)CCN3CCOCC3)ccc2O[C@H]1CN(C)CC1CC1	none (no result: MBD2 inh, NSD2 inh, LEDGF integ inh, UHRF1 binding, TDP2 inh)
CO[C@H]1CN(C)C(=O)c2ccc(NC(=O)C3CC3)cc2OC[C@@H](C)N(C(=O)C2CCCCC2)C[C@H]1C	none (no result: MBD2 inh, NSD2 inh, LEDGF integ inh, UHRF1 binding, TDP2 inh)
COC(=O)N1CC(=O)N(OC)C1c1ccc(Cl)cc1Cl (centres undefined)	MBD2 inh 15, UHRF1 binding 25 (no result: CASP6 VEID inh) | UHRF1 ctr MBD2 inactive | MBD2 confirm inactive
COc1cc2c(cc1OC)-c1c(OC)c(OC)cc3ccnc(c13)C2=O	MBD2 inh 33.0, UHRF1 binding 37.5 (no result: NSD2 inh) | UHRF1 ctr MBD2 52.8 | MBD2 confirm 46.4
